# Measured values from ChEMBL document CHEMBL1152917, “Benzothiophene piperazine and piperidine urea inhibitors of fatty acid amide hydrolase (FAAH)” (2009).
# Legend:
# [1] = target: T1, Fatty-acid amide hydrolase 1 (Rattus norvegicus) (UniProt P97612); test: Ratio of Kinact to Ki for histidine6-tagged rat FAAH
# T1 sequence (whole entry): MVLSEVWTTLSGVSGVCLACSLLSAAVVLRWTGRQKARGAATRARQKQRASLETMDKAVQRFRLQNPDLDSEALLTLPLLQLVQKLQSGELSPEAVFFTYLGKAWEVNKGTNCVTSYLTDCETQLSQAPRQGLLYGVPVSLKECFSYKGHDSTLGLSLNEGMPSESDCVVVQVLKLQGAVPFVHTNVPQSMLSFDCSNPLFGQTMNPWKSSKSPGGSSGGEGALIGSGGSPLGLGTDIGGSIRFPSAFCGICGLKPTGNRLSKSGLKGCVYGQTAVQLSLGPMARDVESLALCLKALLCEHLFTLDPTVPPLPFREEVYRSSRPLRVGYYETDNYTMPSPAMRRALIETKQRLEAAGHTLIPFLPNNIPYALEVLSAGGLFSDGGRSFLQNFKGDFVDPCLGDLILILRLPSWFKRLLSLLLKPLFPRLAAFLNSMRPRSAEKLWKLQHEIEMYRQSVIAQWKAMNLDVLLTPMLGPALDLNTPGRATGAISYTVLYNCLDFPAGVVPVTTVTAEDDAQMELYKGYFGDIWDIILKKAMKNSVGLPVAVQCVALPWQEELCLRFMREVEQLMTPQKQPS
# Method in brief: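 Rat FAAH construct: aa 30–579, N-terminal transmembrane-deleted, N-terminal His6 tag, E. coli-expressed and purified to >95% purity. Activity read by a GDH-coupled enzyme assay in 384-well plates. Second-order kinact/Ki was derived from the linear slope of kobs versus [I], correcting with (1+[S]/Km).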
# [2] = target: T2, Fatty-acid amide hydrolase 1 (Homo sapiens) (UniProt O00519); test: Ratio of Kinact to Ki for histidine6-tagged human FAAH
# T2 sequence (whole entry): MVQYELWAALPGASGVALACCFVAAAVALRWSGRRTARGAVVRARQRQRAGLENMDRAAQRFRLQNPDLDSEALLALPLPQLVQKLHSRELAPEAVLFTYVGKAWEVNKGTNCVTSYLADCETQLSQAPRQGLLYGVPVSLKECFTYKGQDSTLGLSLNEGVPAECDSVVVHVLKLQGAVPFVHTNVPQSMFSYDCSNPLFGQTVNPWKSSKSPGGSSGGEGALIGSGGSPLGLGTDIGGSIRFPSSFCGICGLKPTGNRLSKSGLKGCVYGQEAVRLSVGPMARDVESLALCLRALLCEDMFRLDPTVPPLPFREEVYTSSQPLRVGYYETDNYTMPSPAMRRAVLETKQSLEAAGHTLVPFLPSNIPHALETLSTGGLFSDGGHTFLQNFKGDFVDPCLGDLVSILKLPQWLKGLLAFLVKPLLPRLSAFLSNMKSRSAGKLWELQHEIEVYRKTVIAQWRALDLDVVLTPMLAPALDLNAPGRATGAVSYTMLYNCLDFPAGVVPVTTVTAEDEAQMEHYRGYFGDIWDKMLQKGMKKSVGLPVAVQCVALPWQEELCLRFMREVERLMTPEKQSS
# Method in brief: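 Human FAAH construct: aa 32–579, N-terminal transmembrane-deleted, N-terminal His6 tag, expressed in E. coli and purified to >95% by SDS–PAGE. Potency measured as kinact/Ki in a GDH-coupled FAAH assay in 384-well format. kobs was plotted against [I]; kinact/Ki came from the slope kinact/[Ki(1+[S]/Km)].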
Ratio [1] [M⁻¹ s⁻¹],Ratio [2] [M⁻¹ s⁻¹],SMILES
191,924,CCNc1ccc(NC(=O)N2CCN(Cc3sc4ccccc4c3C)CC2)cn1
260,1870,Cc1ccc(NC(=O)N2CCN(Cc3sc4ccc(F)cc4c3C)CC2)cn1
1010,1670,CCc1c(CC2CCN(C(=O)Nc3cccnc3)CC2)sc2ccccc12
762,1920,Cc1c(CN2CCN(C(=O)Nc3ccccc3)CC2)sc2ccccc12
14,73,Cc1ccc2c(Cl)c(CN3CCN(C(=O)Nc4ccc(C)nc4)CC3)sc2c1
779,3130,Cc1c(CN2CCN(C(=O)Nc3cccnc3)CC2)sc2ccc(F)cc12
242,< 10,Cc1c(CN2CCN(C(=O)Nc3ccc(Cl)nc3)CC2)sc2ccccc12
1130,2820,Cc1c(CN2CCN(C(=O)Nc3cccnc3)CC2)sc2ccc(Cl)cc12
774,1400,CCc1c(CN2CCN(C(=O)Nc3cccnc3)CC2)sc2ccccc12
1230,3600,Cc1c(C(=O)C2CCN(C(=O)Nc3cccnc3)CC2)sc2ccccc12
1200,3320,Cc1c(CN2CCN(C(=O)Nc3cccnc3)CC2)sc2cccc(F)c12
79,200,Cc1c(C(O)C2CCN(C(=O)Nc3cccnc3)CC2)sc2ccccc12 (racemic)
< 10,< 10,CC(=O)Nc1ccc(NC(=O)N2CCN(Cc3sc4ccccc4c3C)CC2)cn1
2610,5130,Cc1c(CC2CCN(C(=O)Nc3cccnc3)CC2)sc2ccccc12
< 10,< 10,Cc1c(CN2CCN(C(=O)Nc3ccc(Oc4cccnc4)nc3)CC2)sc2ccccc12
1080,2400,Cc1c(CN2CCN(C(=O)Nc3ccc(N(C)C)nc3)CC2)sc2ccccc12
< 10,< 10,Cc1c(CN2CCN(C(=O)NC(C)(C)C)CC2)sc2ccccc12
758,1980,Cc1ccc(NC(=O)N2CCN(Cc3sc4cccc(F)c4c3C)CC2)cn1
13,44,CCCCNC(=O)N1CCN(Cc2sc3ccccc3c2C)CC1
113,73,COc1ccc2c(C)c(CN3CCN(C(=O)Nc4cccnc4)CC3)sc2c1
< 10,70,Cc1c(CN2CCN(C(=O)NC(C)C)CC2)sc2ccccc12
< 10,34,Cc1c(C(C)C2CCN(C(=O)Nc3cccnc3)CC2)sc2ccccc12 (stereo in doubt; 17-E1)
< 10,42,Cc1c(CN2CCN(C(=O)NCCO)CC2)sc2ccccc12
617,1810,CCc1c(CN2CCN(C(=O)Nc3cccnc3)CC2)sc2ccc(F)cc12
< 10,< 10,Cc1c(CN2CCN(C(=O)NC3CCCCC3)CC2)sc2ccccc12
482,3020,Cc1ccc2sc(CC3CCN(C(=O)Nc4cccnc4)CC3)c(C)c2c1
635,1000,CNc1ccc(NC(=O)N2CCN(Cc3sc4ccccc4c3C)CC2)cn1
